A short description of data set [1]: Stability in human microsomes assessed as unbound intrinsic clearance. Format: ADME, Microsome. The gist of the method:
(§1)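 Unbound intrinsic clearance measured in human and mouse liver microsomes, expressed in L/h/kg. Values are geometric means of at least two separate runs.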

Data set [2] can be described thus: Stability in mouse microsomes assessed as unbound intrinsic clearance. Format: ADME, Microsome. In outline: as §1
Data set [3] concerns the target T1, Nuclear receptor ROR-gamma (Homo sapiens, UniProt P51449).
T1 sequence (P51449 whole entry): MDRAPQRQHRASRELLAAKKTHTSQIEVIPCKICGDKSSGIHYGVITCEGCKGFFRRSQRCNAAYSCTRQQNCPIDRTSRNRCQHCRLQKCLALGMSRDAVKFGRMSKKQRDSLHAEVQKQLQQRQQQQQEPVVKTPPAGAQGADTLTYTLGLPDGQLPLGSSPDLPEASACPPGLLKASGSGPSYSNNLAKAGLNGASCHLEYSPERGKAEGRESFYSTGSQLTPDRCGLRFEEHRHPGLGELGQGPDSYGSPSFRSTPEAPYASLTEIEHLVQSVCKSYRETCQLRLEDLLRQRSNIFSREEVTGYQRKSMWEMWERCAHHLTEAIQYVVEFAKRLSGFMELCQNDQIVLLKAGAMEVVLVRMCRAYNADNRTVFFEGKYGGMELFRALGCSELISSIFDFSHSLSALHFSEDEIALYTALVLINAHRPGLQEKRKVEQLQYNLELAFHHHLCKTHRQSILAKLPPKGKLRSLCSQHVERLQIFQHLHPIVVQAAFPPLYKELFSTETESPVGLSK
In words: Inverse agonist activity at pSG5GAL4-DBD/LBD fused human RORgamma receptor expressed in COS7 cells co-expressing 5 copies of GAL4 response element after 18 hrs by luciferase reporter gene based assay. Format: cell-based. (In general: In a reporter assay the amount or activity of a reporter protein is the signal.)

Data set [4] deals with T1, Nuclear receptor ROR-gamma. In words: Inverse agonist activity at RORgamma in human CD4+ T cells assessed as inhibition of IL17A secretion after 72 hrs by ELISA. Format: cell-based, CD4+ve Th. (In general: An ELISA detects its analyte on a solid surface through an enzyme-linked reagent.)
A further data set relates to Mus musculus. Description: Immunosuppressive activity in po dosed PLP (139 to 151 residues)-induced experimental autoimmune encephalomyelitis mouse model assessed as incidence of disease administered twice starting from immunization relative to control. Format: functional. In outline: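 EAE induced in mice by immunization with proteolipid protein peptide PLP139-151; ascending paralysis develops 10–12 days post-immunization. Compound dosed orally b.i.d. starting from immunization. Disease onset/incidence scored relative to control.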

The EC50 is the concentration giving half of the maximal effect.

Structures are written as SMILES. Bounds are passed on as bounds.

On to `CCc1cc(C(F)(F)F)c2cccc(OCc3c(Cl)ccc(S(=O)(=O)N4CCC[C@H]4C(=O)NC)c3Cl)c2n1`, for which the figures for the CL free in data set [1] and in data set [2] were 300 mL/min/kg and 1280 mL/min/kg, respectively. Further, the figures for the EC50 in data set [3] and in data set [4] were 350 nM and 210 nM, respectively.

In the case of `CNC(=O)[C@@H]1CCCN1S(=O)(=O)c1ccc(Cl)c(COc2cccc3c(-c4ccncc4)cc(C(C)C)nc23)c1Cl`, the CL free in data set [1] came out at 333 mL/min/kg; in data set [2], 633 mL/min/kg. The EC50 in data set [3] turned out to be 220 nM; in data set [4], 1830 nM.

`CNC(=O)[C@@H]1CCCN1S(=O)(=O)c1ccc(Cl)c(COc2cccc3c(-c4ccncc4)cc(C)nc23)c1Cl`: the CL free in data set [1] was found to be 217 mL/min/kg; in data set [2] it was 550 mL/min/kg.

On to `CNC(=O)[C@@H]1CCCN1S(=O)(=O)c1ccc(Cl)c(COc2cccc3c(-n4ccnc4)cc(C(C)C)nc23)c1Cl`, for which the CL free in data set [1] came out at 33 mL/min/kg; in data set [2], 130 mL/min/kg. In data set [3], this compound registered an EC50 of 520 nM.

In the case of `Cc1cc(C(F)(F)F)c2cccc(OCc3c(Cl)ccc(S(=O)(=O)N4CC[C@@H](N(C)C)C4)c3Cl)c2n1`, the figures for the CL free in data set [1] and in data set [2] were 167 mL/min/kg and 867 mL/min/kg, respectively. Further, the half-maximal effective concentration (EC50) in data set [3] was 910 nM.

In the case of `Cc1cc(C(F)(F)F)c2cccc(OCc3c(Cl)ccc(S(=O)(=O)N4CCC(CCO)CC4)c3Cl)c2n1`, the CL free stood at 367 mL/min/kg in data set [1] and 1080 mL/min/kg in data set [2]. Further, it took 390 nM to reach a half-maximal effect in data set [3] (EC50).

Turning to `CNC(=O)[C@@H]1CCCN1S(=O)(=O)c1ccc(Cl)c(COc2cccc3c(OCc4ccccc4)cc(C)nc23)c1Cl`, the CL free came out at 467 mL/min/kg in data set [1] and 1820 mL/min/kg in data set [2]. Besides, in data set [3], a half-maximal response (EC50) required 880 nM.

In the case of `Cc1cc(C(F)(F)F)c2cccc(OCc3c(Cl)ccc(S(=O)(=O)N4CCCCC4)c3Cl)c2n1`, the CL free in data set [1] was found to be 233 mL/min/kg; in data set [2], 1000 mL/min/kg.

Take `CNC(=O)[C@@H]1CCCN1S(=O)(=O)c1cccc(COc2cccc3c(C(F)(F)F)cc(C)nc23)c1`: the figures for the CL free in data set [1] and in data set [2] were 50 mL/min/kg and 767 mL/min/kg, respectively. The same compound yielded an EC50 in data set [3] of over 10000 nM.

For the compound `COC[C@@H]1CCCN1S(=O)(=O)c1ccc(Cl)c(COc2cccc3c(C(F)(F)F)cc(C)nc23)c1Cl`, the figures for the CL free in data set [1] and in data set [2] were 450 mL/min/kg and 1620 mL/min/kg, respectively. The EC50 in data set [3] and in data set [4] was 160 nM in each case.

Regarding `CNC(=O)[C@@H]1CCCN1S(=O)(=O)c1ccc(Cl)c(COc2cccc3c(C(F)(F)F)cc(C(C)C)nc23)c1Cl`, the results for the CL free in data set [1] and in data set [2] were 500 mL/min/kg and 1630 mL/min/kg, respectively. Besides, the EC50 was 170 nM in data set [3] and 770 nM in data set [4].

Consider `CNC(=O)[C@@H]1CCCN1S(=O)(=O)c1ccc(Cl)c(COc2cccc3c(-c4ccccc4)cc(C)nc23)c1Cl`, for which the concentration for a half-maximal effect (EC50) in data set [3] is 320 nM; in data set [4] it was 890 nM.

As to `Cc1cc(C(F)(F)F)c2cccc(OCc3c(Cl)ccc(S(=O)(=O)N4C[C@@H](C)O[C@@H](C)C4)c3Cl)c2n1`, the CL free stood at 317 mL/min/kg in data set [1] and 933 mL/min/kg in data set [2]. This compound displayed an EC50 in data set [3] of 220 nM.

Consider `CNC(=O)[C@@H]1CCCN1S(=O)(=O)c1ccc(Cl)c(COc2cccc3c(-c4cccnc4)cc(C)nc23)c1Cl`, for which the CL free in data set [1] came out at 233 mL/min/kg; in data set [2] it was 700 mL/min/kg. Moreover, the EC50 was 100 nM in data set [3] and 1010 nM in data set [4].

With `Cc1cc(C(F)(F)F)c2cccc(OCc3c(Cl)ccc(S(=O)(=O)N4CCC(C#N)CC4)c3Cl)c2n1`, the CL free worked out at 433 mL/min/kg in data set [1] and 1720 mL/min/kg in data set [2]. The compound also returned an EC50 in data set [3] of 760 nM.

Turning to `Cc1cc(C(F)(F)F)c2cccc(OCc3c(Cl)ccc(S(=O)(=O)N4CCC[C@H]4C(=O)O)c3Cl)c2n1`, the CL free in data set [1] is 8.3 mL/min/kg; in data set [2] it was 13 mL/min/kg. For the same compound, the EC50 in data set [3] was 1390 nM.

Take `CNC(=O)[C@@H]1CCCN1S(=O)(=O)c1ccc(Cl)c(COc2cccc3c(C(F)(F)F)cc(C)nc23)c1Cl`: the values for the CL free in data set [1] and in data set [2] were 250 mL/min/kg and 1380 mL/min/kg, respectively.

On to `CCN(c1ccc(C(O)(C(F)(F)F)C(F)(F)F)cc1)S(=O)(=O)c1ccccc1`, for which the EC50 in data set [3] came to 1080 nM; in data set [4], 930 nM.

On to `CNC(=O)[C@@H]1CCCN1S(=O)(=O)c1ccc(Cl)c(COc2cccc3c(OCc4ccccc4)cc(C(C)C)nc23)c1Cl`, for which the CL free in data set [1] was found to be 667 mL/min/kg; in data set [2] it was 1220 mL/min/kg.

Regarding `Cc1cc(C(F)(F)F)c2cccc(OCc3c(Cl)ccc(S(=O)(=O)N4CCCC4)c3Cl)c2n1`, the CL free in data set [1] is 233 mL/min/kg; in data set [2], 967 mL/min/kg.

Consider `CNC(=O)[C@@H]1CCCN1S(=O)(=O)c1ccc(Cl)c(COc2cccc3c(-n4ccnc4)cc(C)nc23)c1Cl`, for which the results for the CL free in data set [1] and in data set [2] were 33 mL/min/kg and 267 mL/min/kg, respectively. The half-maximal effective concentration (EC50) was found to be 1360 nM in data set [3] and 3000 nM in data set [4].

For the compound `CNC(=O)[C@@H]1CCCN1S(=O)(=O)c1ccc(Cl)c(COc2cccc3c(-c4ccccn4)cc(C)nc23)c1Cl`, the CL free turned out to be 183 mL/min/kg in data set [1] and 733 mL/min/kg in data set [2].

Consider `CCCCCCCCc1ccc(CCC(N)(CO)CO)cc1` [FINGOLIMOD], for which the Activity in the data set with Mus musculus is given as 0%.

Regarding `Cc1cc(C(F)(F)F)c2cccc(OCc3c(Cl)ccc(S(=O)(=O)N4CCC[C@H]4C(N)=O)c3Cl)c2n1`, the figures for the CL free in data set [1] and in data set [2] were 167 mL/min/kg and 12600 mL/min/kg, respectively. In addition, the EC50 in data set [3] is 440 nM; in data set [4] it was 470 nM.

For `CNC(=O)[C@@H]1CCCN1S(=O)(=O)c1ccc(Cl)c(COc2cccc3c(-n4ccnc4)cc(C(F)(F)F)nc23)c1Cl`, the CL free in data set [1] came out at 17 mL/min/kg; in data set [2], 130 mL/min/kg. The EC50 stood at 170 nM in data set [3] and 3320 nM in data set [4].

`Cc1cc(C(F)(F)F)c2cccc(OCc3c(Cl)ccc(S(=O)(=O)N4CCC[C@H]4CO)c3Cl)c2n1`: the CL free was 250 mL/min/kg in data set [1] and 1630 mL/min/kg in data set [2]. Further, the EC50 in data set [3] turned out to be 960 nM; in data set [4], 830 nM.

On to `CNC(=O)[C@@H]1CCCN1S(=O)(=O)c1ccc(Cl)c(COc2cccc3c(-c4cncn4C)cc(C)nc23)c1Cl`, for which the CL free was 33 mL/min/kg in data set [1] and 120 mL/min/kg in data set [2]. The EC50 in data set [3] came out at 1510 nM; in data set [4], 1390 nM.

On to `CNC(=O)[C@@H]1CCCN1S(=O)(=O)c1ccc(Cl)c(COc2cccc3c(-c4nccn4C)cc(C)nc23)c1Cl`, for which the CL free was 120 mL/min/kg in data set [1] and 917 mL/min/kg in data set [2]. The same compound came in with an EC50 in data set [3] of over 10000 nM.

(Values after ChEMBL document CHEMBL4665652, “Discovery of novel quinoline sulphonamide derivatives as potent, selective and orally active RORγ inverse agonists” (Bioorg Med Chem Lett, 2019).)
